Data as given in ChEMBL document CHEMBL4330084, “Development of posaconazole-based analogues as hedgehog signaling pathway inhibitors” (Eur J Med Chem, 2019).
Values after ≈ are worked out from the molar mass of the structure shown.

Experiments:
[1] = Inhibition of hedgehog signaling pathway in mouse ASZ cells assessed as decrease in Gli1 mRNA expression after 48 hrs by qRT-PCR analysis; type: cell-based
Summary of the method: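 Murine BCC line ASZ (Ptch+/-), 80% confluent, seeded at 10,000 cells/well in 154CF medium (2% FBS), 24 h, then serum-free medium 24 h (37°C, 5% CO2). Treated 48 h with compound at 10–0.001 μM or DMSO vehicle. Gli1 mRNA measured by qRT-PCR against actin B internal control; concentrations lowering actin B were excluded. IC50 as mean ± SEM, repeat experiments in triplicate.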

[2] = Kinetic solubility of compound in pH 7.4 PBS by LC-MS/MS analysis; type: physicochemical; conditions: for solubility kinetic: PBS, read-out: Kinetic_solubility
Summary of the method: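 Kinetic solubility in PBS, pH 7.4; run by a CRO (Pharmaron or Cyprotex) under its standard protocol.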

Cytochrome P450 3A4 = Cytochrome P450 3A4 (Homo sapiens, UniProt P08684); assay: Inhibition of CYP3A4 in human liver microsomes by LC-MS/MS analysis
hERG (KCNH2) = hERG (KCNH2) (Homo sapiens, UniProt Q12809); assay: Inhibition of human ERG expressed in CHO cells at 25 uM by electrophysiology assay relative to control; type: cell-based; conditions: CHO cells expressing human ERG
[3] = Half life in human liver microsomes at 1 uM by LC-MS/MS analysis
[4] = human, microsomes, 1 µM
Mus musculus [5] = species: Mus musculus; assay: Potency index, ratio of IC50 for PSZ to IC50 for test compound for inhibition of hedgehog signaling pathway in mouse ASZ cells assessed as decrease in Gli1 mRNA expression after 48 hrs by qRT-PCR analysis; type: cell-based
Mus musculus [6] = species: Mus musculus; assay: Inhibition of hedgehog signaling pathway in hedgehog-dependent mouse Ptch-CKO cells assessed as inhibition of cell growth

Chain of hERG (KCNH2) (Q12809 whole entry): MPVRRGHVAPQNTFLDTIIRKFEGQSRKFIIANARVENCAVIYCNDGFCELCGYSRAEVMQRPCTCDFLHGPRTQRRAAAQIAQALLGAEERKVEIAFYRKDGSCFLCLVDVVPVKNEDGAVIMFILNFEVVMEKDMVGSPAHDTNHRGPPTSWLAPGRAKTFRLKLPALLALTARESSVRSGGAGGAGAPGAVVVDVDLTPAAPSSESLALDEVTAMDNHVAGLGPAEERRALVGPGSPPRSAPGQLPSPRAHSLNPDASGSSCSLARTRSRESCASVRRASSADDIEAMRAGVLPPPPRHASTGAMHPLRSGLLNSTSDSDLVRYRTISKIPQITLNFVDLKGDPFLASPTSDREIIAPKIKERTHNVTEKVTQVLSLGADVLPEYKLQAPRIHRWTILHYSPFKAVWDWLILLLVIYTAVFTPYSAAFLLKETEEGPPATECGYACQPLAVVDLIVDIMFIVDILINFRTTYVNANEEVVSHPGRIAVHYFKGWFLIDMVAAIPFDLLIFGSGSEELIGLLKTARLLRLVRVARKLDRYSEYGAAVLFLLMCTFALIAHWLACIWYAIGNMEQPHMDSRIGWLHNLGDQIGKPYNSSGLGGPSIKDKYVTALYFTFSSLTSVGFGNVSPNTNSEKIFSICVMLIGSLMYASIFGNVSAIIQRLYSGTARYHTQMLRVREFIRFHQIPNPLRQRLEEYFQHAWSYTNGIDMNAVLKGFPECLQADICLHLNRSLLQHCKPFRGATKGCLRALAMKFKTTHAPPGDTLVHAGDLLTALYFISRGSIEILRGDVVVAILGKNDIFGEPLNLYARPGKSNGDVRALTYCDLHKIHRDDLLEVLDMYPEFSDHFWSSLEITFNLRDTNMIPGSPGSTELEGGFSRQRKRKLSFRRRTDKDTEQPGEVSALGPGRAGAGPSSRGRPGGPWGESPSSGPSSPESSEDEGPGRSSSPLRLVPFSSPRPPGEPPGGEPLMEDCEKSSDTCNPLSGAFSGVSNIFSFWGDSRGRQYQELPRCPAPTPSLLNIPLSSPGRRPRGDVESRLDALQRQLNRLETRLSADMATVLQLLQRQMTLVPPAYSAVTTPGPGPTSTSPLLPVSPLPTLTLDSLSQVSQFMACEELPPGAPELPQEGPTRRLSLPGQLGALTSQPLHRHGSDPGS
Chain of Cytochrome P450 3A4 (P08684 whole entry): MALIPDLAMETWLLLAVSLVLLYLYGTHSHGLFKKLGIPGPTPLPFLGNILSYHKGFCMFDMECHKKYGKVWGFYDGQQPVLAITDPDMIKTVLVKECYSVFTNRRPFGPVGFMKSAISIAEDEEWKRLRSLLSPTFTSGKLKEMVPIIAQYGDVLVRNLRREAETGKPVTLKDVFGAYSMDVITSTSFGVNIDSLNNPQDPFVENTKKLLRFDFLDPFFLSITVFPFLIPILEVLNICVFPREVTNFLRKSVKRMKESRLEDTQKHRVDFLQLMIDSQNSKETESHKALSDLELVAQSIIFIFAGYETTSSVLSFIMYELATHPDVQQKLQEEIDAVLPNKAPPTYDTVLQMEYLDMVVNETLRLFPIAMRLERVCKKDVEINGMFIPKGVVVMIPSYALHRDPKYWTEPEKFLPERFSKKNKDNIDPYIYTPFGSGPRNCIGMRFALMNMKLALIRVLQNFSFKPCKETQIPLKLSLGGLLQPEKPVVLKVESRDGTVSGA

Question: For `C[C@]1(c2ccc(F)cc2F)C[C@H](COc2ccc(N3CCN(c4ccc(NC(=O)Oc5ccccc5)cc4)CC3)cc2)CO1`, which IC50 [1] is on record?
Answer: The IC50 was over 10000 nM.

Question: For `C[C@]1(c2ccc(F)cc2F)C[C@H](COc2ccc(N3CCN(c4ccc([N+](=O)[O-])cc4)CC3)cc2)CO1`, which IC50 [1] is on record?
Answer: Its IC50 is 740 nM.

Question: Which IC50 [1] does the source give for `C[C@]1(c2ccc(F)cc2F)C[C@H](COc2ccc(N3CCN(c4ccc(NC(=O)c5cccnc5)cc4)CC3)cc2)CO1` here?
Answer: The IC50 was over 10000 nM.

Question: And the solubility kinetic [2]?
Answer: Its solubility kinetic is 1.56 µM (≈ 0.912 µg/mL).

Question: For `C[C@]1(c2ccc(F)cc2F)C[C@H](COc2ccc(N3CCN(c4ccc(-n5cnn(CCC(=O)O)c5=O)cc4)CC3)cc2)CO1`, which IC50 [1] is on record?
Answer: Its IC50 is 32 nM.

Question: For `C[C@]1(c2ccc(F)cc2F)C[C@H](COc2ccc(N3CCN(c4ccc(-n5cnn(CC(=O)O)c5=O)cc4)CC3)cc2)CO1`, which IC50 [1] is on record?
Answer: The IC50 was 150 nM.

Question: Which IC50 [1] does the source give for `CC1(c2ccc(Cl)cc2Cl)OCC(COc2ccc(N3CCN(c4ccc(-n5cnn(CCC(=O)O)c5=O)cc4)CC3)cc2)O1` (centres undefined) here?
Answer: The IC50 was 12 nM.

Question: What about the IC50 (Cytochrome P450 3A4) of the same molecule?
Answer: The IC50 was over 20000 nM.

Question: And the solubility kinetic [2]?
Answer: Its solubility kinetic is 0.781 µM (≈ 0.511 µg/mL).

Question: And the inhibition at 25 µM (hERG (KCNH2))?
Answer: The inhibition at 25 µM was 3.6%.

Question: With `C[C@]1(c2ccc(F)cc2F)C[C@H](COc2ccc(N3CCN(c4ccc(NC(=O)c5cccc(O)c5)cc4)CC3)cc2)CO1` as the molecule, how does the IC50 [1] read?
Answer: The IC50 was 190 nM.

Question: And the t1/2 [3]?
Answer: The t1/2 was over 3 h.

Question: What about the solubility kinetic [2] of the same molecule?
Answer: The solubility kinetic was 3.13 µM (≈ 1.88 µg/mL).

Question: What about the CLH [4] of the same molecule?
Answer: The CLH was 2.23 µL/min/mg.

Question: For `CC(=O)c1cccc(C(=O)Nc2ccc(N3CCN(c4ccc(OC[C@@H]5CO[C@@](C)(c6ccc(F)cc6F)C5)cc4)CC3)cc2)c1`, which IC50 [1] is on record?
Answer: Its IC50 is 24 nM.

Question: And the IC50 (Cytochrome P450 3A4)?
Answer: Its IC50 is over 20000 nM.

Question: What about the t1/2 [3] of the same molecule?
Answer: Its t1/2 is 1.92 h.

Question: And the solubility kinetic [2]?
Answer: The solubility kinetic was 3.13 µM (≈ 1.96 µg/mL).

Question: What about the inhibition at 25 µM (hERG (KCNH2)) of the same molecule?
Answer: Its inhibition at 25 µM is 4.2%.

Question: And the CLH [4]?
Answer: Its CLH is 20 µL/min/mg.

Question: For `CCC(C)n1ncn(-c2ccc(N3CCN(c4ccc(OCC5COC(Cn6cncn6)(c6ccc(Cl)cc6Cl)O5)cc4)CC3)cc2)c1=O` (centres undefined) [ITRACONAZOLE], which t1/2 [3] is on record?
Answer: Its t1/2 is 0.45 h.

Question: What about the solubility kinetic [2] of the same molecule?
Answer: The solubility kinetic was 0.8 µM (≈ 0.565 µg/mL).

Question: And the inhibition at 25 µM (hERG (KCNH2))?
Answer: Its inhibition at 25 µM is under 1%.

Question: With `C[C@]1(c2ccc(F)cc2F)C[C@H](COc2ccc(N3CCN(c4ccc(N)cc4)CC3)cc2)CO1` as the molecule, how does the IC50 [1] read?
Answer: The IC50 was 330 nM.

Question: Which IC50 [1] does the source give for `C[C@]1(c2ccc(F)cc2F)C[C@H](COc2ccc(N3CCN(c4ccc(-n5cnn(CCCO)c5=O)cc4)CC3)cc2)CO1` here?
Answer: The IC50 was 20 nM.

Question: And the solubility kinetic [2]?
Answer: The solubility kinetic was 1.56 µM (≈ 0.945 µg/mL).

Question: For `CC[C@@H](C)n1ncn(-c2ccc(N3CCN(c4ccc(OC[C@@H]5CO[C@@](C)(c6ccc(F)cc6F)C5)cc4)CC3)cc2)c1=O`, which IC50 [1] is on record?
Answer: Its IC50 is 190 nM.

Question: And the IC50 (Cytochrome P450 3A4)?
Answer: Its IC50 is over 20000 nM.

Question: What about the t1/2 [3] of the same molecule?
Answer: Its t1/2 is 1.03 h.

Question: What about the Ratio IC50 (Mus musculus [5]) of the same molecule?
Answer: Its Ratio IC50 is 2.5.

Question: And the GI50 (Mus musculus [6])?
Answer: The GI50 was 610 nM.

Question: And the CLH [4]?
Answer: The CLH was 37.4 µL/min/mg.

Question: With `C[C@]1(c2ccc(F)cc2F)C[C@H](COc2ccc(N3CCN(c4ccc(NC(=O)NN)cc4)CC3)cc2)CO1` as the molecule, how does the IC50 [1] read?
Answer: Its IC50 is 220 nM.

Question: Which IC50 [1] does the source give for `CC[C@@H]([C@H](C)O)n1ncn(-c2ccc(N3CCN(c4ccc(OC[C@@H]5CO[C@@](Cn6cncn6)(c6ccc(F)cc6F)C5)cc4)CC3)cc2)c1=O` [POSACONAZOLE] here?
Answer: Its IC50 is 500 nM.

Question: What about the t1/2 [3] of the same molecule?
Answer: Its t1/2 is 1.8 h.

Question: What about the Kinetic_solubility ([2]; buffer) of the same molecule?
Answer: Its Kinetic_solubility is 0.781 µM.

Question: What about the inhibition at 25 µM (hERG (KCNH2)) of the same molecule?
Answer: The inhibition at 25 µM was 14.7%.

Question: And the CLH [4]?
Answer: The CLH was 21.5 µL/min/mg.

Question: For `C[C@]1(c2ccc(F)cc2F)C[C@H](COc2ccc(N3CCN(c4ccc(-n5cn[nH]c5=O)cc4)CC3)cc2)CO1`, which IC50 [1] is on record?
Answer: Its IC50 is 190 nM.
